The source made the active and inactive calls. No cut-off for these calls is given here.
What was measured:
[1] = species on record: Rattus norvegicus; assay: Inhibition of MAGL in Wistar rat cerebellar membrane at 100 uM; format: cell membranes; details: Cerebellum
In short: (§1)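 Cerebellar membranes from 4-week-old male Wistar rats. Preincubation 30 min at 25 °C: 10 µg protein, 44 mM Tris-HCl pH 7.4, 0.9 mM EDTA, 0.5% BSA, 1.25% DMSO. Incubation 90 min at 25 °C: 5 µg protein, 54 mM Tris-HCl, 1.1 mM EDTA, 100 mM NaCl, 5 mM MgCl2, 0.5% BSA, 50 µM 2-AG. Samples at 0 and 90 min stopped with acidified acetonitrile (pH 3.0). 2-AG and arachidonic acid quantified by HPLC-UV at 211 nm from peak areas.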

[2] = target: T1, Fatty-acid amide hydrolase 1 (Rattus norvegicus) (UniProt P97612); assay: Inhibition of FAAH activity in Wistar rat brain assessed as remaining enzyme activity at 10 uM; values are per cent of control
T1 sequence (whole entry): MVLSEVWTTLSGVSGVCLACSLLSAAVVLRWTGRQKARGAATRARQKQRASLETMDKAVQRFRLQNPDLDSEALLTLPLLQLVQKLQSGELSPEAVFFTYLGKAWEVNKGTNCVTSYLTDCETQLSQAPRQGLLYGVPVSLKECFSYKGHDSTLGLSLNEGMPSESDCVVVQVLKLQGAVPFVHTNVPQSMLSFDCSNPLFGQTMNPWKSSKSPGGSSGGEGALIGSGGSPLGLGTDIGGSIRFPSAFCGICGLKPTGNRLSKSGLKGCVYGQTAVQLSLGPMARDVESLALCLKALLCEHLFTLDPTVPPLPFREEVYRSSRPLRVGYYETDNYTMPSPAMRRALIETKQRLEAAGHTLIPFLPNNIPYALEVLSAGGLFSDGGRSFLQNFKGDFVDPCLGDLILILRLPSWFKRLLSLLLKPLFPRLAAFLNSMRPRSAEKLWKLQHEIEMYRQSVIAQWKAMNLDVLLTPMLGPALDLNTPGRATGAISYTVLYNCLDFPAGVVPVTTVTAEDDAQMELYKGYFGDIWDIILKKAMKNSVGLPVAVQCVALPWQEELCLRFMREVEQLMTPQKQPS

[3] = target: T2, Fatty-acid amide hydrolase 1 (Rattus norvegicus, UniProt P97612); assay: Inhibition of FAAH activity in Wistar rat brain
T2 sequence (P97612 whole entry): T1 sequence (whole entry)
In short: (§2)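 Enzyme source: supernatant (10 000 g, 20 min, 4 °C) of whole-brain-minus-cerebellum homogenate from 8-week-old male Wistar rats in 0.1 M potassium phosphate pH 7.4. Compound (in DMSO, final max 5%) preincubated 10 min with 18 µg protein. Substrate: [ethanolamine 1-³H]arachidonoylethanolamide, with 0.5% fatty-acid-free BSA, 10 min at 37 °C. Stopped with ethyl acetate. Aqueous [³H]ethanolamine counted by liquid scintillation.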

[4] = species on record: Rattus norvegicus; assay: Inhibition of MAGL in Wistar rat cerebellar membrane assessed as remaining enzyme activity at 100 uM; values are per cent of control; details: Cerebellum
[5] = Inhibition of MAGL in Wistar rat cerebellar membrane; format: cell membranes, Cerebellum; in short: as §1
[6] = species on record: Rattus norvegicus; assay: Inhibition of MAGL in Wistar rat cerebellar membrane assessed as remaining enzyme activity at 1 mM; values are per cent of control; details: Cerebellum
[7] = target: T1, Fatty-acid amide hydrolase 1 (Rattus norvegicus); assay: Inhibition of FAAH activity in Wistar rat brain at 10 uM; in short: as §2

Structure (SMILES) | IC50 [3] [nM] | residual activity [4] [%] | other results
O=C(c1cccc(OC(=O)C2CCCC2)c1)c1nc2ccccc2o1 |  |  | Activity [1]: inactive; residual activity [2]: 88%
O=C(NCc1ccccc1)Oc1cccc(C(=O)c2nc3ccccc3s2)c1 | 121 | 75 | 
O=C(NC1CCCC1)Oc1ccc(C(=O)c2nc3ccccc3o2)cc1 | 288 |  | IC50 [5]: 14 µM
Cc1ccccc1CNC(=O)Oc1ccc(C(=O)c2nc3ccccc3o2)cc1 | 137 |  | IC50 [5]: 25 µM; residual activity [6]: 11%
CCNC(=O)Oc1cccc(C(=O)c2nc3ccccc3o2)c1 | 379 | 75 | 
O=C(NC1CCCCC1)Oc1cccc(C(=O)c2nc3ccccc3s2)c1 | 56 | 79 | 
CCCCNC(=O)Oc1cccc(C(=O)c2nc3ccccc3s2)c1 | 103 | 76 | 
CCCCNC(=O)Oc1cccc(C(=O)c2nc3ccccc3o2)c1 | 54 | 59 | 
Cc1cccc(CNC(=O)Oc2cccc(C(=O)c3nc4ccccc4o3)c2)c1 | 32 |  | IC50 [5]: 16 µM; residual activity [6]: 11%
CCCNC(=O)Oc1cccc(C(=O)c2nc3ccccc3o2)c1 | 109 | 57 | 
O=C(c1cccc(NC(=O)C2CCCC2)c1)c1nc2ccccc2o1 |  |  | Activity [1]: inactive; residual activity [2]: 95%
O=C(Nc1cccc(C(=O)c2nc3ccccc3o2)c1)NC1CCCC1 |  |  | Activity [1]: inactive; residual activity [2]: 94%
O=C(NC1CCCCC1)Oc1cccc(C(=O)c2nc3ccccc3o2)c1 | 47 | 83 | 
O=C(NCc1ccccc1)Oc1cccc(C(=O)c2nc3ccccc3o2)c1 | 152 | 57 | 
Cc1cccc(CNC(=O)Oc2cccc(C(=O)c3nc4ccccc4s3)c2)c1 | 38 |  | IC50 [5]: 23 µM; residual activity [6]: 11%
O=C(NC1CCCC1)Oc1cccc(C(=O)c2nc3ccccc3s2)c1 | 47 | 71 | 
O=C(Nc1cccc(C(=O)c2nc3ccccc3o2)c1)OC1CCCC1 |  |  | Activity [1]: inactive; residual activity [2]: 95%
O=C(c1cccc(OCc2ccccc2)c1)c1nc2ccccc2s1 |  |  | Activity [7]: inactive; inhibition [1]: inactive
CCNC(=O)Oc1cccc(C(=O)c2nc3ccccc3s2)c1 | 238 | 80 | 
O=C(c1cccc(OCc2ccccc2)c1)c1nc2ccccc2o1 |  |  | Activity [7]: inactive; Activity [1]: inactive
O=C(NC1CCCC1)Oc1cccc(C(=O)c2nc3ccccc3o2)c1 | 28 | 54 | 
CCCNC(=O)Oc1cccc(C(=O)c2nc3ccccc3s2)c1 | 143 | 70 | 

From ChEMBL document CHEMBL1148738, “Design, synthesis, and in vitro evaluation of carbamate derivatives of 2-benzoxazolyl- and 2-benzothiazolyl-(3-hydroxyphenyl)-methanones as novel fatty acid amide hydrolase inhibitors” (J Med Chem, 2007)
